Data reported in ChEMBL document CHEMBL1125014, “Synthesis and structure-activity relationships of new 9-N-alkyl derivatives of 9(S)-erythromycylamine” (1990).
≈ marks a conversion by molar mass, not a printed value.

Experiments:
Assay type in all cases: functional
Haemophilus influenzae [1] = assay: MIC value was measured against haemophilus influenzae.
Procedure, shortened: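 Susceptibility determined by standard agar-dilution method against a panel of bacterial strains.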

Haemophilus influenzae [2] = assay: MIC value was measured against haemophilus influenzae CL
Staphylococcus aureus [3] = assay: Effective dose against mice infected with Staphylococcus aureus after peroral administration (in vivo); conditions: in Mus musculus, po
Streptococcus pneumoniae [4] = assay: Effective dose against mice infected with streptococcus pneumoniae after peroral administration (in vivo); conditions: in Mus musculus, po
Streptococcus pyogenes [5] = assay: Effective dose against mice infected with streptococcus pyogenes after peroral administration (in vivo); conditions: in Mus musculus, po
Staphylococcus aureus [6] = assay: MIC value measured against staphylococcus aureus X1
Streptococcus pyogenes [7] = assay: MIC value measured against streptococcus pyogenes C203
[8] = test system: Staphylococcus epidermidis; assay: microbe, parasite or virus in culture
Streptococcus pneumoniae [9] = assay: MIC value measured against streptococcus pneumoniae Park1

Compound	MIC (Haemophilus influenzae [1]) [µg/mL]	MIC (Haemophilus influenzae [2]) [µg/mL]	MIC (Staphylococcus aureus [6]) [µg/mL]	MIC (Streptococcus pyogenes [7]) [µg/mL]	MIC [8] [µg/mL]	MIC (Streptococcus pneumoniae [9]) [µg/mL]	ED50 (Staphylococcus aureus [3]) [mg/kg]	ED50 (Streptococcus pneumoniae [4]) [mg/kg]	ED50 (Streptococcus pyogenes [5]) [mg/kg]
CCCCCCCCCCCCN[C@@H]1[C@H](C)[C@@H](O)[C@](C)(O)[C@@H](CC)OC(=O)[C@H](C)[C@@H](OC2CC(C)(OC)C(O)C(C)O2)[C@H](C)[C@@H](OC2OC(C)CC(N(C)C)C2O)[C@](C)(O)C[C@H]1C (stereo partly drawn)			4 (≈ 4.43 µM)	0.5 (≈ 0.554 µM)	4 (≈ 4.43 µM)	0.06 (≈ 0.0664 µM)	> 45	> 50	> 50
C=CCCCCCCCCCN[C@@H]1[C@H](C)[C@@H](O)[C@](C)(O)[C@@H](CC)OC(=O)[C@H](C)[C@@H](OC2CC(C)(OC)C(O)C(C)O2)[C@H](C)[C@@H](OC2OC(C)CC(N(C)C)C2O)[C@](C)(O)C[C@H]1C (stereo partly drawn)	2 (≈ 2.25 µM)	2 (≈ 2.25 µM)	2 (≈ 2.25 µM)	1 (≈ 1.13 µM)	1 (≈ 1.13 µM)				
CC[C@H]1OC(=O)[C@H](C)[C@@H](OC2CC(C)(OC)C(O)C(C)O2)[C@H](C)[C@@H](OC2OC(C)CC(N(C)C)C2O)[C@](C)(O)C[C@@H](C)[C@H](NCC(C)(C)CO)[C@H](C)[C@@H](O)[C@]1(C)O (stereo partly drawn)	1 (≈ 1.22 µM)	1 (≈ 1.22 µM)	1 (≈ 1.22 µM)	0.03 (≈ 0.0365 µM)	1 (≈ 1.22 µM)	0.015 (≈ 0.0183 µM)	> 50	46	20
CC[C@H]1OC(=O)[C@H](C)[C@@H](OC2CC(C)(OC)C(O)C(C)O2)[C@H](C)[C@@H](OC2OC(C)CC(N(C)C)C2O)[C@](C)(O)C[C@@H](C)[C@H](NCCC(C)C)[C@H](C)[C@@H](O)[C@]1(C)O (stereo partly drawn)	1 (≈ 1.24 µM)	1 (≈ 1.24 µM)	1 (≈ 1.24 µM)	0.06 (≈ 0.0745 µM)	0.25 (≈ 0.311 µM)	0.03 (≈ 0.0373 µM)	13	11	9
CC[C@H]1OC(=O)[C@H](C)[C@@H](OC2CC(C)(OC)C(O)C(C)O2)[C@H](C)[C@@H](OC2OC(C)CC(N(C)C)C2O)[C@](C)(O)C[C@@H](C)C(=O)[C@H](C)[C@@H](O)[C@H]1C (stereo partly drawn)		4 (≈ 5.57 µM)	0.25 (≈ 0.348 µM)	0.03 (≈ 0.0418 µM)	0.25 (≈ 0.348 µM)				
CC[C@H]1OC(=O)[C@H](C)[C@@H](OC2CC(C)(OC)C(O)C(C)O2)[C@H](C)[C@@H](OC2OC(C)CC(N(C)C)C2O)[C@](C)(O)C[C@@H](C)[C@H](NC2CCCC2)[C@H](C)[C@@H](O)[C@]1(C)O (stereo partly drawn)	2 (≈ 2.49 µM)	2 (≈ 2.49 µM)	1 (≈ 1.25 µM)	0.06 (≈ 0.0747 µM)	0.5 (≈ 0.623 µM)	0.06 (≈ 0.0747 µM)	46	4	4
CC[C@H]1OC(=O)[C@H](C)[C@@H](OC2CC(C)(OC)C(O)C(C)O2)[C@H](C)[C@@H](OC2OC(C)CC(N(C)C)C2O)[C@](C)(O)C[C@@H](C)[C@H](NC(C)CCCN(CC)CC)[C@H](C)[C@@H](O)[C@]1(C)O (stereo partly drawn)	8 (≈ 9.13 µM)	8 (≈ 9.13 µM)	2 (≈ 2.28 µM)	0.5 (≈ 0.571 µM)	2 (≈ 2.28 µM)	0.5 (≈ 0.571 µM)	41	18	31
CC[C@H]1OC(=O)[C@H](C)[C@@H](OC2CC(C)(OC)C(O)C(C)O2)[C@H](C)[C@@H](OC2OC(C)CC(N(C)C)C2O)[C@](C)(O)C[C@@H](C)[C@H](N(C)C2CCCCC2)[C@H](C)[C@@H](O)[C@]1(C)O (stereo partly drawn)	32 (≈ 38.5 µM)	32 (≈ 38.5 µM)	16 (≈ 19.3 µM)	1 (≈ 1.2 µM)	8 (≈ 9.63 µM)	0.12 (≈ 0.144 µM)	> 50	> 50	> 50
CCN[C@@H]1[C@H](C)[C@@H](O)[C@](C)(O)[C@@H](CC)OC(=O)[C@H](C)[C@@H](OC2CC(C)(OC)C(O)C(C)O2)[C@H](C)[C@@H](OC2OC(C)CC(N(C)C)C2O)[C@](C)(O)C[C@H]1C (stereo partly drawn)	1 (≈ 1.31 µM)	1 (≈ 1.31 µM)	1 (≈ 1.31 µM)	0.12 (≈ 0.157 µM)	1 (≈ 1.31 µM)	0.03 (≈ 0.0393 µM)	23	13	13
CC[C@H]1OC(=O)[C@H](C)[C@@H](OC2CC(C)(OC)C(O)C(C)O2)[C@H](C)[C@@H](OC2OC(C)CC(N(C)C)C2O)[C@](C)(O)C[C@@H](C)[C@H](N(C)C)[C@H](C)[C@@H](O)[C@]1(C)O (stereo partly drawn)	2 (≈ 2.62 µM)	2 (≈ 2.62 µM)	4 (≈ 5.24 µM)	0.25 (≈ 0.328 µM)	2 (≈ 2.62 µM)		> 44	44	22
CC[C@H]1OC(=O)[C@H](C)[C@@H](OC2CC(C)(OC)C(O)C(C)O2)[C@H](C)[C@@H](OC2OC(C)CC(N(C)C)C2O)[C@](C)(O)C[C@@H](C)[C@H](NC)[C@H](C)[C@@H](O)[C@]1(C)O (stereo partly drawn)	0.5 (≈ 0.668 µM)	0.5 (≈ 0.668 µM)	1 (≈ 1.34 µM)	0.06 (≈ 0.0801 µM)	0.25 (≈ 0.334 µM)		44	35	21
CC[C@H]1OC(=O)[C@H](C)[C@@H](OC2CC(C)(OC)C(O)C(C)O2)[C@H](C)[C@@H](OC2OC(C)CC(N(C)C)C2O)[C@](C)(O)C[C@@H](C)[C@H](NCC2CCCCCCC2)[C@H](C)[C@@H](O)[C@]1(C)O (stereo partly drawn)			1 (≈ 1.16 µM)	0.06 (≈ 0.0698 µM)	0.5 (≈ 0.582 µM)				
CC[C@H]1OC(=O)[C@H](C)[C@@H](OC2CC(C)(OC)C(O)C(C)O2)[C@H](C)[C@@H](OC2OC(C)CC(N(C)C)C2O)[C@](C)(O)C[C@@H](C)[C@H](N(C)C(C)C)[C@H](C)[C@@H](O)[C@]1(C)O (stereo partly drawn)	32 (≈ 40.5 µM)	32 (≈ 40.5 µM)	8 (≈ 10.1 µM)	0.5 (≈ 0.632 µM)	8 (≈ 10.1 µM)	0.5 (≈ 0.632 µM)			
CC[C@H]1OC(=O)[C@H](C)[C@@H](OC2CC(C)(OC)C(O)C(C)O2)[C@H](C)[C@@H](OC2OC(C)CC(N(C)C)C2O)[C@](C)(O)C[C@@H](C)[C@H](NC(C)C)[C@H](C)[C@@H](O)[C@]1(C)O (stereo partly drawn)	2 (≈ 2.57 µM)	2 (≈ 2.57 µM)	1 (≈ 1.29 µM)	0.25 (≈ 0.322 µM)	0.5 (≈ 0.643 µM)	0.12 (≈ 0.154 µM)	32	13	13
CC[C@H]1OC(=O)[C@H](C)[C@@H](OC2CC(C)(OC)C(O)C(C)O2)[C@H](C)[C@@H](OC2OC(C)CC(N(C)C)C2O)[C@](C)(O)C[C@@H](C)[C@H](NCCC(C)CCCC(C)(C)OC)[C@H](C)[C@@H](O)[C@]1(C)O (stereo partly drawn)	1 (≈ 1.1 µM)	1 (≈ 1.1 µM)	0.5 (≈ 0.552 µM)	0.015 (≈ 0.0166 µM)	0.25 (≈ 0.276 µM)		> 46	24	25

The next lines start with results.

MIC (Haemophilus influenzae [1]) [µg/mL]	MIC (Haemophilus influenzae [2]) [µg/mL]	MIC (Staphylococcus aureus [6]) [µg/mL]	MIC (Streptococcus pyogenes [7]) [µg/mL]	MIC [8] [µg/mL]	MIC (Streptococcus pneumoniae [9]) [µg/mL]	Compound	ED50 (Staphylococcus aureus [3]) [mg/kg]	ED50 (Streptococcus pneumoniae [4]) [mg/kg]	ED50 (Streptococcus pyogenes [5]) [mg/kg]
2 (≈ 2.49 µM)	2 (≈ 2.49 µM)	1 (≈ 1.25 µM)	1 (≈ 1.25 µM)	1 (≈ 1.25 µM)		CC[C@H]1OC(=O)[C@H](C)[C@@H](OC2CC(C)(OC)C(O)C(C)O2)[C@H](C)[C@@H](OC2OC(C)CC(N(C)C)C2O)[C@](C)(O)C[C@@H](C)[C@H](NCCCC#N)[C@H](C)[C@@H](O)[C@]1(C)O (stereo partly drawn)	36	29	21
1 (≈ 1.2 µM)	1 (≈ 1.2 µM)	0.25 (≈ 0.3 µM)	0.015 (≈ 0.018 µM)	0.25 (≈ 0.3 µM)	0.015 (≈ 0.018 µM)	CCCCCCCN[C@@H]1[C@H](C)[C@@H](O)[C@](C)(O)[C@@H](CC)OC(=O)[C@H](C)[C@@H](OC2CC(C)(OC)C(O)C(C)O2)[C@H](C)[C@@H](OC2OC(C)CC(N(C)C)C2O)[C@](C)(O)C[C@H]1C (stereo partly drawn)	> 50	33	31
2 (≈ 2.44 µM)	2 (≈ 2.44 µM)	0.5 (≈ 0.609 µM)	0.008 (≈ 0.00974 µM)	0.5 (≈ 0.609 µM)	0.008 (≈ 0.00974 µM)	CC[C@H]1OC(=O)[C@H](C)[C@@H](OC2CC(C)(OC)C(O)C(C)O2)[C@H](C)[C@@H](OC2OC(C)CC(N(C)C)C2O)[C@](C)(O)C[C@@H](C)[C@H](NCCCCCO)[C@H](C)[C@@H](O)[C@]1(C)O (stereo partly drawn)	> 50	> 50	43
4 (≈ 4.88 µM)	4 (≈ 4.88 µM)	1 (≈ 1.22 µM)	0.12 (≈ 0.146 µM)	0.25 (≈ 0.305 µM)	0.008 (≈ 0.00977 µM)	CCCCCCN[C@@H]1[C@H](C)[C@@H](O)[C@](C)(O)[C@@H](CC)OC(=O)[C@H](C)[C@@H](OC2CC(C)(OC)C(O)C(C)O2)[C@H](C)[C@@H](OC2OC(C)CC(N(C)C)C2O)[C@](C)(O)C[C@H]1C (stereo partly drawn)	39	14	18
1 (≈ 1.24 µM)	1 (≈ 1.24 µM)	0.5 (≈ 0.621 µM)	0.06 (≈ 0.0745 µM)	0.5 (≈ 0.621 µM)	0.015 (≈ 0.0186 µM)	CCCCCN[C@@H]1[C@H](C)[C@@H](O)[C@](C)(O)[C@@H](CC)OC(=O)[C@H](C)[C@@H](OC2CC(C)(OC)C(O)C(C)O2)[C@H](C)[C@@H](OC2OC(C)CC(N(C)C)C2O)[C@](C)(O)C[C@H]1C (stereo partly drawn)	25	14	9
1 (≈ 1.18 µM)	1 (≈ 1.18 µM)	0.5 (≈ 0.59 µM)	0.015 (≈ 0.0177 µM)	0.25 (≈ 0.295 µM)	0.015 (≈ 0.0177 µM)	CCCCCCCCN[C@@H]1[C@H](C)[C@@H](O)[C@](C)(O)[C@@H](CC)OC(=O)[C@H](C)[C@@H](OC2CC(C)(OC)C(O)C(C)O2)[C@H](C)[C@@H](OC2OC(C)CC(N(C)C)C2O)[C@](C)(O)C[C@H]1C (stereo partly drawn)	> 50	46	23
1 (≈ 1.26 µM)	1 (≈ 1.26 µM)	0.25 (≈ 0.316 µM)	0.06 (≈ 0.0758 µM)	0.25 (≈ 0.316 µM)	0.015 (≈ 0.019 µM)	CCCCN[C@@H]1[C@H](C)[C@@H](O)[C@](C)(O)[C@@H](CC)OC(=O)[C@H](C)[C@@H](OC2CC(C)(OC)C(O)C(C)O2)[C@H](C)[C@@H](OC2OC(C)CC(N(C)C)C2O)[C@](C)(O)C[C@H]1C (stereo partly drawn)	15	13	13
2 (≈ 2.29 µM)	2 (≈ 2.29 µM)	1 (≈ 1.14 µM)	0.015 (≈ 0.0171 µM)	1 (≈ 1.14 µM)	0.015 (≈ 0.0171 µM)	CCCCCCCCCCN[C@@H]1[C@H](C)[C@@H](O)[C@](C)(O)[C@@H](CC)OC(=O)[C@H](C)[C@@H](OC2CC(C)(OC)C(O)C(C)O2)[C@H](C)[C@@H](OC2OC(C)CC(N(C)C)C2O)[C@](C)(O)C[C@H]1C (stereo partly drawn)	> 50	> 50	> 50
